Assay results taken from ChEMBL document CHEMBL5316351, “Development of a Covalent Inhibitor of c-Jun N-Terminal Protein Kinase (JNK) 2/3 with Selectivity over JNK1” (J Med Chem, 2023).
Calls of active or inactive are those of the source. The rule behind the calls is not given here.

Legend:
[1] = molecular target: T1, 1-phosphatidylinositol 3-phosphate 5-kinase (Homo sapiens, UniProt Q9Y2I7); assay: Inhibition of Nano-Luc fused PIKFYVE (unknown origin) expressed in HEK293T cells pretreated for 3 hrs followed by K8-tarcer addition and measured after 1 hr by NanoBRET assay; type: cell-based
[2] = molecular target: T1, 1-phosphatidylinositol 3-phosphate 5-kinase; assay: Inhibition of PIKFYVE in human MDA-MB-231 cells assessed as vacuole formation at 4 uM measured after 3 days by bright field microscopy; type: cell-based; conditions: time 3.0 day
Procedure, shortened: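 MDA-MB-231 cells (DMEM, 10% FBS) seeded, next day treated with inhibitor or DMSO; after 3 days imaged by bright-field microscopy at 20× for vacuoles.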

[3] = molecular target: T2, Mitogen-activated protein kinase 9 (Homo sapiens, UniProt P45984); assay: Inhibition of His-tagged human recombinant JNK2 expressed in baculovirus expression system incubated for 1 hr in presence of ATP by Z'-Lyte assay
Target sequence in this assay (P45984 whole entry): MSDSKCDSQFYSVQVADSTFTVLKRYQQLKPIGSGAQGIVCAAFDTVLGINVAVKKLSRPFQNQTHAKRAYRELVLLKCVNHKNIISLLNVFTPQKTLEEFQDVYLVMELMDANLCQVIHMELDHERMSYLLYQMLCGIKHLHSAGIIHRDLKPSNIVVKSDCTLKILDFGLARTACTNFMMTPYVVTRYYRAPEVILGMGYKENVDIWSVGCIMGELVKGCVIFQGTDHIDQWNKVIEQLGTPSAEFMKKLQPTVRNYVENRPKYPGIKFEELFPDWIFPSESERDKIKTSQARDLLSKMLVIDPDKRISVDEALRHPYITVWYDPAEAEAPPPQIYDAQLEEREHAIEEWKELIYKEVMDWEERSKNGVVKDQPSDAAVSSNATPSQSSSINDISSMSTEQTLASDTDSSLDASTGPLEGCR

[4] = molecular target: Mitogen-activated protein kinase 8 (Homo sapiens, UniProt P45983); assay: Inhibition of His-tagged human recombinant JNK1 expressed in insect cells incubated for 1 hr in presence of ATP by Z'-Lyte assay; parameters: species or system Insect cell
Homo sapiens [5] = organism: Homo sapiens; assay: Selectivity ratio of IC50 for His-tagged human recombinant JNK1 expressed in insect cells to His-tagged human recombinant JNK2 expressed in baculovirus expression system
Procedure, shortened: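 Z′-Lyte kinase assays of JNK1 and JNK2 with 100 μM ATP and 1 h compound incubation. Fixed time point IC50 was determined in duplicate. The selectivity ratio is JNK1 IC50 over JNK2 IC50.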

ANBL-6 [6] = assay: Antiproliferative activity against wild type human ANBL-6 cells assessed as inhibition of cell growth incubated for 72 hrs by CellTiter-Glo luminescent assay; type: functional, cell-based
[7] = molecular target: T2, Mitogen-activated protein kinase 9; assay: Binding affinity to wild type N-terminal GST-tagged human recombinant JNK2 (1 to 364 residues) expressed in Escherichia coli in presence of ATP measured every 0.5 mins for 120 mins by fluorescence based analysis
Target sequence in this assay (P45984 whole entry, looked up): as the sequence (P45984 whole entry) above

MM1.S [8] = assay: Induction of apoptosis in human MM1.S cells assessed as increase in caspase-3 cleavage at 0.5 to 2.5 uM incubated for 24 hrs by immunoblot analysis; type: functional, cell-based; conditions: dose 0.5-2.5 µM
MM1.S [9] = assay: Induction of apoptosis in human MM1.S cells assessed as increase in PARP cleavage at 0.5 to 2.5 uM incubated for 24 hrs by immunoblot analysis; type: functional, cell-based; conditions: dose 0.5-2.5 µM
[10] = molecular target: T2, Mitogen-activated protein kinase 9; assay: Covalent binding affinity to JNK2 in human MM1.S cells incubated for 6 hrs by biotin-JNK-IN-7 probe based pull-down competition based analysis; type: cell-based
Procedure, shortened: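 MM.1S cells exposed to compound or DMSO 6 h; lysed in HEPES pH 7.4/NP-40 buffer; lysates incubated with 1 μM biotin-JNK-IN-7 overnight at 4 °C then 2 h room temperature; streptavidin pull-down 2–3 h at 4 °C; bound JNK1/JNK2 detected by western blot.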
Target sequence in this assay (P45984 whole entry, looked up): as the sequence (P45984 whole entry) above

MM1.S [11] = assay: Induction of apoptosis in human MM1.S cells at 250 nM by AnnexinV/PI staining based flow cytometry; type: functional, cell-based
ANBL-6 [12] = assay: Antiproliferative activity against Bortezomib-resistant human ANBL-6 cells assessed as inhibition of cell growth incubated for 72 hrs by CellTiter-Glo luminescent assay; type: functional, cell-based
[13] = molecular target: Epidermal growth factor receptor (Homo sapiens) (UniProt P00533); assay: Inhibition of EGFR (unknown origin)
[14] = molecular target: CDK7/Cyclin H/MNAT1 (Homo sapiens) (UniProt P51946+P50613+P51948); assay: Inhibition of CDK7/Cyclin H/MAT1 (unknown origin); type: protein-complex assay
[15] = molecular target: Aurora kinase B (Homo sapiens) (UniProt Q96GD4); assay: Inhibition of Aurora B kinase (unknown origin)
Homo sapiens [16] = organism: Homo sapiens; assay: Inhibition of CK1 (unknown origin)
[17] = molecular target: Epithelial discoidin domain-containing receptor 1 (Homo sapiens) (UniProt Q08345); assay: Inhibition of DDR1 (unknown origin)
[18] = molecular target: T3, Aurora kinase A (Homo sapiens) (UniProt O14965); assay: Inhibition of Aurora A kinase (unknown origin)
T3 sequence (whole entry): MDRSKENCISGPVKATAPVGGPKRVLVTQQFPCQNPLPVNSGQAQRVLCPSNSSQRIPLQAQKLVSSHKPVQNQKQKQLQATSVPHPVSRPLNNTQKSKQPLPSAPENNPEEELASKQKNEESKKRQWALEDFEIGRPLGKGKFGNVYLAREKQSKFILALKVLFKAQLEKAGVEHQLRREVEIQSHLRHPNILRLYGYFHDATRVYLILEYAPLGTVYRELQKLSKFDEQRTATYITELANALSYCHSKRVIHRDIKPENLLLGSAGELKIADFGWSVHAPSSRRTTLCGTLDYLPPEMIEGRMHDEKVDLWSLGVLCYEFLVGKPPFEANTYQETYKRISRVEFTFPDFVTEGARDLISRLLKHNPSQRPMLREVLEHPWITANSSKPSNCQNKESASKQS

[19] = Antiproliferative activity against human HAP1 cells assessed as inhibition of cell growth incubated for 3 days by CellTiter-Glo luminescent assay; type: functional, cell-based; conditions: HAP1, 72 h

Mitogen-activated protein kinase 8, sequence (P45983 whole entry): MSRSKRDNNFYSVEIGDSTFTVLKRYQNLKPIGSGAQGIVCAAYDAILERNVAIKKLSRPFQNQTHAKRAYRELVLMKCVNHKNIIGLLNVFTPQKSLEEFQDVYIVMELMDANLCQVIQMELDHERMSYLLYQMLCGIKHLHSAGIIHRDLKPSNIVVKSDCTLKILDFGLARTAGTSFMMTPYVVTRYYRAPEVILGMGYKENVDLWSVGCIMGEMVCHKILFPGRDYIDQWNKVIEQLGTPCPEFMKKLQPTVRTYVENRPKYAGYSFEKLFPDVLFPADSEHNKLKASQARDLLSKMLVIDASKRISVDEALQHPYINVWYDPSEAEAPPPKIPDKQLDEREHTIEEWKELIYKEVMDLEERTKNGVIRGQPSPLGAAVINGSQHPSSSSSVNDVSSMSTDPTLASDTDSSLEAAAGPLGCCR
T1 sequence (Q9Y2I7 whole entry, the tested form may be a part): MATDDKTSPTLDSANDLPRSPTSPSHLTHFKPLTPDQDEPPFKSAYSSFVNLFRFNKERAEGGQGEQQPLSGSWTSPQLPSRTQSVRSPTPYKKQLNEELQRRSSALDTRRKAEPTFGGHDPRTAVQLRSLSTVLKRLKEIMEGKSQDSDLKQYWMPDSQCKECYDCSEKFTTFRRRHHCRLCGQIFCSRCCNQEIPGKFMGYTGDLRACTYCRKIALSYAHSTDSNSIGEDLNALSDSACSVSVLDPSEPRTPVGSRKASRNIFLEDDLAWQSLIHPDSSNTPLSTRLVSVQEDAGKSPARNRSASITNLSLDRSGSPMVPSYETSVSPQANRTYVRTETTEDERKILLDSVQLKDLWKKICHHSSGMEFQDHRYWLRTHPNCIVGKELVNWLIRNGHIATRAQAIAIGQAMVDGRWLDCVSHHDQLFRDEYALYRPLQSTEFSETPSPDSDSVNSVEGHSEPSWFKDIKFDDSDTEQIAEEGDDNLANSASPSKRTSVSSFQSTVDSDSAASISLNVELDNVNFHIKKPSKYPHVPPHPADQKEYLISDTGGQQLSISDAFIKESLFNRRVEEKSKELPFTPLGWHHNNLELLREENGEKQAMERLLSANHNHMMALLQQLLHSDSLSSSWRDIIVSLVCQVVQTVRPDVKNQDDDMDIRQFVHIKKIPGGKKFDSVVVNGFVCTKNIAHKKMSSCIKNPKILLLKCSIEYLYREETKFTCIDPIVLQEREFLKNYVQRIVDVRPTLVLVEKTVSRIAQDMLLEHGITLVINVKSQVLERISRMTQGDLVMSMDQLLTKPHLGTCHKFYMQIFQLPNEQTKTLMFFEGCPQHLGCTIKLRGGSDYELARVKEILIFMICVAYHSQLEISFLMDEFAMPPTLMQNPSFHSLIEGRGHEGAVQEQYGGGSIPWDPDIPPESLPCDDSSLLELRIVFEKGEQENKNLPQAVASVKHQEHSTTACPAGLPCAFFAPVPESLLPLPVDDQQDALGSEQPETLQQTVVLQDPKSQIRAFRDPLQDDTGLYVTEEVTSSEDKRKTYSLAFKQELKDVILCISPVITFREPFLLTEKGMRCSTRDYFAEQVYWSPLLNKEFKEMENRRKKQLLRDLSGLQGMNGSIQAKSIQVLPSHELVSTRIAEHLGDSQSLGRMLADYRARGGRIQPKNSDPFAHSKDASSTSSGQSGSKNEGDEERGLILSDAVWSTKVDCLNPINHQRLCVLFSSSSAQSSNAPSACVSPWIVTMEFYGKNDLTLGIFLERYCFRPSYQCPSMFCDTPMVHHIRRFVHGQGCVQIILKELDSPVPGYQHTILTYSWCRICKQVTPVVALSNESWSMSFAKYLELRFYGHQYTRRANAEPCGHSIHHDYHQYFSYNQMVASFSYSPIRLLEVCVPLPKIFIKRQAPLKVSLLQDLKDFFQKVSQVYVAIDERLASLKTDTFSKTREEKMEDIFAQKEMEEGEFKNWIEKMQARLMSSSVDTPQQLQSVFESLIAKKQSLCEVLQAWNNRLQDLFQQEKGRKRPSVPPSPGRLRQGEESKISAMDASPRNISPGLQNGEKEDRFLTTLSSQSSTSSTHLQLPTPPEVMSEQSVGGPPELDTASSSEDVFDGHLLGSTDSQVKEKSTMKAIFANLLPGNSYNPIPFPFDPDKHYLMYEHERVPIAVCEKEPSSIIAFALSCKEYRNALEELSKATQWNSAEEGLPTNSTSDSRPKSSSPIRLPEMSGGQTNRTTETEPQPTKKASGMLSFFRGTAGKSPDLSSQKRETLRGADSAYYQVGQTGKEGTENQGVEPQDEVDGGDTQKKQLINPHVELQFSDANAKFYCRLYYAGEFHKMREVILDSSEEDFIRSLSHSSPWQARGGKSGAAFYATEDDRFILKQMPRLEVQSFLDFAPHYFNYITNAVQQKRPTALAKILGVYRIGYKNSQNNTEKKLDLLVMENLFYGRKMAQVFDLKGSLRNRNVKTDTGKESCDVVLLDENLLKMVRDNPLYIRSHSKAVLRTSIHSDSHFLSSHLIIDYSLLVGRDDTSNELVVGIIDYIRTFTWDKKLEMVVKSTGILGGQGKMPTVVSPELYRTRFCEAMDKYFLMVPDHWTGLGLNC
Epidermal growth factor receptor (Homo sapiens), sequence (P00533 whole entry): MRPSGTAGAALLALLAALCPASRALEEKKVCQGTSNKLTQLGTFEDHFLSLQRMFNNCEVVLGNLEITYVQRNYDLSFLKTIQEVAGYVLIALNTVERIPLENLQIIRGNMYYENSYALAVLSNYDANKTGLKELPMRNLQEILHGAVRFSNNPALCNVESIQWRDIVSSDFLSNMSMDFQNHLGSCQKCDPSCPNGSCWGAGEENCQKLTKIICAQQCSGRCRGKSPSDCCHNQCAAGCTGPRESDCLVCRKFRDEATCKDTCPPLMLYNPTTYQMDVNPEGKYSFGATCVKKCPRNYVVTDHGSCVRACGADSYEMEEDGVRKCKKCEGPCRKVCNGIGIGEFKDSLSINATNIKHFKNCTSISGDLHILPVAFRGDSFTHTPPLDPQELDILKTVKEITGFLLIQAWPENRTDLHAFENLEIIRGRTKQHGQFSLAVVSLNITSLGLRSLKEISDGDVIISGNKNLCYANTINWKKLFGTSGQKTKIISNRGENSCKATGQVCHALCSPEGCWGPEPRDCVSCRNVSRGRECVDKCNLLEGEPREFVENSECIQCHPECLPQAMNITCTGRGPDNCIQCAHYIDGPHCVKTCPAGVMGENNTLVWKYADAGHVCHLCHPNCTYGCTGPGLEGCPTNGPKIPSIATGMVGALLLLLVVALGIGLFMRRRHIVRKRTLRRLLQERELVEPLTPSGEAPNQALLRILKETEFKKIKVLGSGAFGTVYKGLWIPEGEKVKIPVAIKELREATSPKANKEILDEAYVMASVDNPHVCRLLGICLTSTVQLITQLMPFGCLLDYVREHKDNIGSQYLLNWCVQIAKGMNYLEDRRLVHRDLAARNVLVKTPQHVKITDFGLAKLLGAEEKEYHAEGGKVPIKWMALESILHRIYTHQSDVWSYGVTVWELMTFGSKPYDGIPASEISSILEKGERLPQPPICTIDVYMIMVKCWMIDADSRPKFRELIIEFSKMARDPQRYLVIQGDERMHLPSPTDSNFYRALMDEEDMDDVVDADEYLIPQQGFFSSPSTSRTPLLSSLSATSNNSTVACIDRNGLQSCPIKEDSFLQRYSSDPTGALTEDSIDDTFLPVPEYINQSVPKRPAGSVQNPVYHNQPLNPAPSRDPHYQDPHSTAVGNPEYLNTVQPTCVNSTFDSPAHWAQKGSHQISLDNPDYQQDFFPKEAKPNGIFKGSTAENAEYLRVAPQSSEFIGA
Aurora kinase B (Homo sapiens), sequence (Q96GD4 whole entry): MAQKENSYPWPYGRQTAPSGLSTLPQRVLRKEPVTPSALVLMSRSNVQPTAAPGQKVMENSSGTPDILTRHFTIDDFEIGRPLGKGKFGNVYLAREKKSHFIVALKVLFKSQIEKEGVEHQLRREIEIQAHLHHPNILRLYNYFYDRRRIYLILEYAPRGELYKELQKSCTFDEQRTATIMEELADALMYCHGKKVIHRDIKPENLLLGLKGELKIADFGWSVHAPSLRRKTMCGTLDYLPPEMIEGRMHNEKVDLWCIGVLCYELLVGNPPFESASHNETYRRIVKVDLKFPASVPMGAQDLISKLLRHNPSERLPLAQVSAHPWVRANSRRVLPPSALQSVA

IC50 [3] [nM]	IC50 [4] [nM]	Structure (SMILES)	Ratio IC50 (Homo sapiens [5])	further results
		CN(C)CCCC(=O)Nc1ccc(C(=O)N2CC[C@H](Nc3nccc(-c4c(-c5ccccc5)nn5ccccc45)n3)C2)cc1		IC50 [1]: > 3000 nM; inhibition [2]: inactive
483	3050	CN(C)C/C=C/C(=O)Nc1ccc(C(=O)N2CC[C@H](Nc3ncc(Cl)c(-c4c(-c5ccccc5)nn5ccccc45)n3)C2)cc1	6	
28	256	CN(C)C/C=C/C(=O)Nc1ccc(C(=O)N2CCCC[C@H](Nc3nccc(-c4c(-c5ccccc5)nn5ccccc45)n3)C2)cc1	9	
7	62	CN(C)C/C=C/C(=O)Nc1ccc(C(=O)N2CC[C@H](Nc3nccc(-c4c(-c5ccc(Cl)cc5)nn5ccccc45)n3)C2)cc1	9	
		Cc1cc(NC(=O)c2cccc(NC(=O)/C=C/CN(C)C)c2)ccc1Nc1nccc(-c2cccnc2)n1		Activity (ANBL-6 [6]): inactive; Activity [7]: Active; Activity (MM1.S [8]): inactive; Activity (MM1.S [9]): inactive; Activity [10]: Active; Activity (MM1.S [11]): inactive; Activity (ANBL-6 [12]): inactive
17	470	CN(C)C/C=C/C(=O)Nc1ccc(C(=O)N2CCC[C@@H](Nc3nccc(-c4c(-c5ccccc5)nn5ccccc45)n3)C2)cc1	28	
44	475	CN(C)C/C=C/C(=O)Nc1ccc(C(=O)NC2CCCC(Nc3nccc(-c4c(-c5ccccc5)nn5ccccc45)n3)C2)cc1 (stereo unspecified)	11	
8.3	724	CN(C)C/C=C/C(=O)Nc1ccc(C(=O)Nc2cccc(Nc3nccc(-c4c(-c5ccccc5)nn5ccccc45)n3)c2)cc1		inhibition [13]: Active; inhibition [14]: Active; inhibition [15]: Active; inhibition (Homo sapiens [16]): Active; inhibition [17]: Active; inhibition [18]: Active
4	74	CN(C)C/C=C/C(=O)Nc1ccc(C(=O)N2CC[C@H](Nc3nccc(-c4c(-c5cccc(Cl)c5)nn5ccccc45)n3)C2)cc1	19	
		O=c1ncn2nc(Sc3ccc(F)cc3F)ccc2c1-c1c(Cl)cccc1Cl [NEFLAMAPIMOD]		IC50 [19]: 10000 nM
